ChEMBL document CHEMBL1140523, “Benzazepinone Nav1.7 blockers: potential treatments for neuropathic pain” (Bioorg Med Chem Lett, 2007)

Experiments:
[1] = molecular target: Sodium channel protein type 9 subunit alpha (Homo sapiens, UniProt Q15858); experiment: Inhibition of human sodium channel Nav1.7 by FRET assay
How it was run: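 hNav1.7 block was measured in a functional membrane-potential assay read out as FRET between two membrane-associated dyes.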

hERG (KCNH2) = hERG (KCNH2) (Homo sapiens, UniProt Q12809); experiment: (§1) Displacement of [35S]MK-0499 from hERG at 10 uM; conditions: probe [35S]MK-0499
hERG (KCNH2), sequence (Q12809 whole entry): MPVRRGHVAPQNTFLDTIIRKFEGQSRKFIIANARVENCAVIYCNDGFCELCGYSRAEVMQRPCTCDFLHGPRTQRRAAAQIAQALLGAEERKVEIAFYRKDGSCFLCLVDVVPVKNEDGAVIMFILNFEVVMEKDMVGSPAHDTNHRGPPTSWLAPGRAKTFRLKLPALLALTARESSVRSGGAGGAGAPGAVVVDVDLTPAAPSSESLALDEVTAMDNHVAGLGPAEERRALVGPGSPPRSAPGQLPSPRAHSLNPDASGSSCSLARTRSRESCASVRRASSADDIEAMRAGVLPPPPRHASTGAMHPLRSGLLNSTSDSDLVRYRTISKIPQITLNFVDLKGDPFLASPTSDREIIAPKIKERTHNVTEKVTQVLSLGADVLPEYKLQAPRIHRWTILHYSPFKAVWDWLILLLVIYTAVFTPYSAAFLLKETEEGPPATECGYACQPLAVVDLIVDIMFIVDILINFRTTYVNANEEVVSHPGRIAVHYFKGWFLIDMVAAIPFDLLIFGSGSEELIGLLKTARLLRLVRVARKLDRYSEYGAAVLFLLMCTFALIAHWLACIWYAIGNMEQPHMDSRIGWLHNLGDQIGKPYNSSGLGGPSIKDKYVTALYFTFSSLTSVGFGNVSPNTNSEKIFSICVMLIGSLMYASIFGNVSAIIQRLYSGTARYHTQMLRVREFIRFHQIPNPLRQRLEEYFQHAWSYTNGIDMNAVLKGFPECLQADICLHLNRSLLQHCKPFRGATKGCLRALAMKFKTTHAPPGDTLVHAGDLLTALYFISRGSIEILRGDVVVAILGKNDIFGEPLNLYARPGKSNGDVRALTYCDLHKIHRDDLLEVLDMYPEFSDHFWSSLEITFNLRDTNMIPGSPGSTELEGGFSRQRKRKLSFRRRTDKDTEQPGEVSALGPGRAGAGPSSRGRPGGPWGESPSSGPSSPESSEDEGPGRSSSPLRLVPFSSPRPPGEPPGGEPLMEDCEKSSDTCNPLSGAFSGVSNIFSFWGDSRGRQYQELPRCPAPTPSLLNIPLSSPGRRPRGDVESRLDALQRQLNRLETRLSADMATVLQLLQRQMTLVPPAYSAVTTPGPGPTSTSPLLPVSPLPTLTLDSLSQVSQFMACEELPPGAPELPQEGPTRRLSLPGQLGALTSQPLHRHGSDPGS

[2] = (§2) Oral bioavailability in Sprague-Dawley rat at 3 mg/kg; type: ADME, organism-based; conditions: Sprague-Dawley, in vivo
How it was run: (§3)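 Fasted male Sprague–Dawley rats received 1.0 mg/kg iv through a femoral vein cannula (n = 3) or 3.0 mg/kg po by gavage (n = 3). Serial blood was drawn at 5 min (iv only), 15 and 30 min, and 1, 2, 4, 6 and 8 h. Plasma was protein-precipitated with acetonitrile and analysed by LC–MS/MS.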

[3] = Cmax in Sprague-Dawley rat at 1 mg/kg, iv or 3 mg/kg, po; type: ADME, organism-based; conditions: in vivo; how it was run: as §3
[4] = Plasma clearance in Sprague-Dawley rat at 1 mg/kg, iv or 3 mg/kg, po; type: ADME, organism-based; how it was run: as §3
[5] = (§4) Half life in Sprague-Dawley rat at 1 mg/kg, iv or 3 mg/kg, po; type: ADME, organism-based; conditions: Sprague-Dawley, in vivo; how it was run: as §3
Rattus norvegicus [6] = experiment: Reversal of allodynia in rat at 10 mg/kg, po after 2 hrs; type: functional
Rattus norvegicus [7] = experiment: Reversal of allodynia in rat at 10 mg/kg, po after 4 hrs; type: functional
[8] = molecular target: Voltage-gated inwardly rectifying potassium channel KCNH2 (Homo sapiens, UniProt Q12809); experiment: as §1; conditions: 10 µM
Voltage-gated inwardly rectifying potassium channel KCNH2, sequence (Q12809 whole entry): as above

Rattus norvegicus [9] = experiment: as §2; type: ADME, organism-based; conditions: in vivo; how it was run: as §3
Rattus norvegicus [10] = experiment: as §4; type: ADME, organism-based; conditions: in vivo; how it was run: as §3

Sodium channel protein type 9 subunit alpha, sequence (Q15858 whole entry): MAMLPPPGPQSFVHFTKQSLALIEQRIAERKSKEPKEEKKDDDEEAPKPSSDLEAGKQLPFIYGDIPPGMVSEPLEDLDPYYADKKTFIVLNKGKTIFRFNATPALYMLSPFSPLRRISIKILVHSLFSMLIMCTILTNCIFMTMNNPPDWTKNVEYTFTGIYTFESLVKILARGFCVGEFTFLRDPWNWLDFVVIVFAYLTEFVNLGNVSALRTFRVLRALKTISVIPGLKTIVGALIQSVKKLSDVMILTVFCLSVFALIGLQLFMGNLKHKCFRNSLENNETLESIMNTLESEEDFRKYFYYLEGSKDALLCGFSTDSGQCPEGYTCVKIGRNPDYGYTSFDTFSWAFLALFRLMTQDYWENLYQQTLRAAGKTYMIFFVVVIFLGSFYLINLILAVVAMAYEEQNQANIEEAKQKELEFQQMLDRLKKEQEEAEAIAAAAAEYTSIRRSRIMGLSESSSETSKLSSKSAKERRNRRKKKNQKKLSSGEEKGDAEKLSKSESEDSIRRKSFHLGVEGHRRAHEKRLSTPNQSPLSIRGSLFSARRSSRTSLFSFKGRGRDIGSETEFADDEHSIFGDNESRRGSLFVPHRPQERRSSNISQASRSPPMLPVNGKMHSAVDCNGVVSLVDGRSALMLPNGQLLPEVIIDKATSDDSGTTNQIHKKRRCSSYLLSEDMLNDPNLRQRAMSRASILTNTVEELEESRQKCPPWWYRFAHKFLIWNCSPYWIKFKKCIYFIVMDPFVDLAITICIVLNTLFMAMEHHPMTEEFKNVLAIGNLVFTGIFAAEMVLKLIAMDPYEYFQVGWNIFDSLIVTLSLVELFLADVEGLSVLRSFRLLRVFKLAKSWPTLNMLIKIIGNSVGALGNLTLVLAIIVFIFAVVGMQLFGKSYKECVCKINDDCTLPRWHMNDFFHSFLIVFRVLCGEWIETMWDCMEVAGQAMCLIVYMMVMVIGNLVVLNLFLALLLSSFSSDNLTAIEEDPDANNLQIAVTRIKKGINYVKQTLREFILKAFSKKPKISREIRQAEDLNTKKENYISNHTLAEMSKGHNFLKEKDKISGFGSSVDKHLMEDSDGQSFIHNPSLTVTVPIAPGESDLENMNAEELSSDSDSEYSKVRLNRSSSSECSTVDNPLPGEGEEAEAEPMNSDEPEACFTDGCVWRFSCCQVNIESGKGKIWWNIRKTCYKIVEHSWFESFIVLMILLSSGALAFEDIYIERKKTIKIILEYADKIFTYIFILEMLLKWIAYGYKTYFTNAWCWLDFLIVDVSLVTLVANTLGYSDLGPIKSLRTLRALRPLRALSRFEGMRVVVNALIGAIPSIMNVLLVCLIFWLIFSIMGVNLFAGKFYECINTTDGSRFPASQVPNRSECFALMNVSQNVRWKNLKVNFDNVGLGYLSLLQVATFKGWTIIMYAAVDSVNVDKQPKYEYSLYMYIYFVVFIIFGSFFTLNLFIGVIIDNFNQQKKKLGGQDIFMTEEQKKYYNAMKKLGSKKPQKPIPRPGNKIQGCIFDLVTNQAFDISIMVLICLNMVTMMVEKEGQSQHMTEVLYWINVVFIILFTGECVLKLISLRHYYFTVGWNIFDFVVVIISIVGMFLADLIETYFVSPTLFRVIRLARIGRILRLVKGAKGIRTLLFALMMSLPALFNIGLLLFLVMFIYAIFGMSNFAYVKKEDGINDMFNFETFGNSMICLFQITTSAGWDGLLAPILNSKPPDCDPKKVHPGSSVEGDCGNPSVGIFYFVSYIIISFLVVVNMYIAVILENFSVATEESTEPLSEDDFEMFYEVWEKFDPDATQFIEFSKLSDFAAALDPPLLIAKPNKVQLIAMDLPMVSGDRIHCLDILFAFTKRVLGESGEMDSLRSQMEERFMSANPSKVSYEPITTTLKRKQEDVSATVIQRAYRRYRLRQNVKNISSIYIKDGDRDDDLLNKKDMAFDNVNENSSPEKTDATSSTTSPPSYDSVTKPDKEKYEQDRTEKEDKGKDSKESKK

Row | SMILES | IC50 [1] [nM] | inhibition at 10 µM (hERG (KCNH2)) [%] | bioavailability [2] [%] | Cmax [3] [nM] | clearance [4] [mL/min/kg] | half-life [5] [h] | Activity (Rattus norvegicus [6]) [%] | Activity (Rattus norvegicus [7]) [%] | Inhibition [8] [%] | F (Rattus norvegicus [9]) [%] | t1/2 (Rattus norvegicus [10]) [h]
1 | CC(C)N1C(=O)[C@H](NC(=O)[C@@H](Cc2c(Cl)cccc2Cl)NC(=O)c2ccc(F)cc2C(F)(F)F)CCc2cc(Cl)ccc21 | 107 | 20 | 70 | 1470 | 12 | 2.9 | 14 | 9 | – | – | –
2 | CC(C)N1C(=O)[C@H](NC(=O)[C@@H](Cc2ccccc2OC(F)(F)F)NC(=O)C(F)(F)F)CCc2ccccc21 | 868 | 40 | – | – | – | – | – | – | – | – | –
3 | CC(C)N1C(=O)[C@H](NC(=O)[C@@H](Cc2ccccc2OC(F)(F)F)NC(=O)OC(C)(C)C)CCc2cc(Cl)ccc21 | 108 | 32 | 31 | – | 13 | 3 | – | – | – | – | –
4 | CC(C)N1C(=O)[C@H](NC(=O)[C@@H](Cc2ccccc2OC(F)(F)F)NC(=O)c2ccccc2C(F)(F)F)CCc2ccccc21 | 98 | 0 | – | – | – | – | – | – | – | – | –
5 | CC(C)N1C(=O)[C@H](NC(=O)[C@@H](Cc2ccccc2OC(F)(F)F)NC(=O)C(C)(C(F)(F)F)C(F)(F)F)CCc2ccccc21 | 203 | 10 | 42 | 330 | 23 | 2.5 | – | – | – | – | –
6 | CC(C)N1C(=O)[C@H](NC(=O)[C@@H](Cc2ccc(F)cc2F)NC(=O)c2ccc(F)cc2C(F)(F)F)CCc2cc(Cl)ccc21 | > 1000 | – | – | – | – | – | – | – | – | – | –
7 | CC(C)N1C(=O)[C@H](NC(=O)[C@@H](Cc2ccccc2OC(F)(F)F)NC(=O)C(C)(C)C)CCc2ccccc21 | 131 | 18 | 16 | 140 | 31 | 1.8 | – | – | – | – | –
8 | CC(C)N1C(=O)[C@H](NC(=O)[C@@H](Cc2ccccc2OC(F)(F)F)NC(=O)OC(C)(C)C)CCc2ccccc21 | – | 17 | – | – | – | – | – | – | – | – | –
9 | CC(C)N1C(=O)[C@H](NC(=O)[C@@H](Cc2ccccc2OC(F)(F)F)NC(=O)c2ccc(F)cc2)CCc2ccccc21 | 94 | 26 | 50 | 240 | 66 | 2.1 | – | – | – | – | –
10 | CC(C)N1C(=O)[C@H](NC(=O)[C@@H](Cc2ccccc2OC(F)(F)F)NC(=O)c2ccccc2)CCc2ccccc21 | 22 | 83 | 18 | 150 | 43 | 1.5 | – | – | – | – | –
11 | CC(C)N1C(=O)[C@H](NC(=O)[C@@H](Cc2c(F)cccc2F)NC(=O)c2ccc(F)cc2C(F)(F)F)CCc2cc(Cl)ccc21 | 290 | 7 | 68 | 740 | 19 | 2 | 18 | 35 | – | – | –
12 | CC(C)N1C(=O)[C@H](NC(=O)[C@@H](Cc2cc(F)ccc2F)NC(=O)c2ccc(F)cc2C(F)(F)F)CCc2cc(Cl)ccc21 | 232 | 10 | 42 | 260 | 32 | 2.2 | 55 | 61 | – | – | –
13 | CC(C)N1C(=O)[C@H](NC(=O)[C@@H](Cc2ccccc2OC(F)(F)F)NC(=O)c2ccncc2)CCc2ccccc21 | 453 | 44 | – | – | – | – | – | – | – | – | –
14 | CC(C)N1C(=O)[C@H](NC(=O)[C@@H](Cc2cccc(F)c2F)NC(=O)c2ccc(F)cc2C(F)(F)F)CCc2cc(Cl)ccc21 | 146 | 3 | – | – | – | – | – | – | – | – | –
15 | CC(C)N1C(=O)[C@H](NC(=O)[C@@H](Cc2ccccc2OC(F)(F)F)NC(=O)c2ccccn2)CCc2ccccc21 | 177 | 61 | 60 | 550 | 43 | 1.2 | – | – | – | – | –
16 | CC(C)N1C(=O)[C@H](NC(=O)[C@@H](Cc2ccccc2OC(F)(F)F)NC(=O)c2ncccn2)CCc2ccccc21 | > 1000 | 15 | – | – | – | – | – | – | – | – | –
17 | CC(C)N1C(=O)[C@H](NC(=O)[C@@H](Cc2ccccc2OC(F)(F)F)NC(=O)c2ccc(F)cc2C(F)(F)F)CCc2ccccc21 | 128 | 31 | 86 | 430 | 51 | 2.6 | – | – | – | – | –
18 | CC(=O)N[C@H](Cc1ccccc1OC(F)(F)F)C(=O)N[C@@H]1CCc2ccccc2N(C(C)C)C1=O | > 1000 | 9 | – | – | – | – | – | – | – | – | –
19 | CC(C)N1C(=O)[C@H](NC(=O)[C@@H](Cc2ccccc2F)NC(=O)c2ccc(F)cc2C(F)(F)F)CCc2cc(Cl)ccc21 | 30 | 32 | 90 | 330 | 44 | 2.8 | 56 | 28 | – | – | –
20 | CC(C)N1C(=O)C(NC(=O)[C@@H](Cc2ccccc2OC(F)(F)F)NC(=O)OC(C)(C)C)CCc2cccnc21 (stereo in doubt; 25) | 79 | – | – | – | 24 | 1.4 | – | – | 18 | 27 | –
21 | CC(C)N1C(=O)[C@H](NC(=O)[C@@H](Cc2ccccc2OC(F)(F)F)NC(=O)c2ccc(C(F)(F)F)cc2)CCc2ccccc21 | 175 | 43 | – | – | – | – | – | – | – | – | –
22 | CC(C)N1C(=O)[C@H](NC(=O)[C@@H](Cc2ccccc2OC(F)(F)F)NC(=O)c2cncnc2)CCc2ccccc21 | > 1000 | – | – | – | – | – | – | – | – | – | –
23 | CC(C)N1C(=O)[C@H](NC(=O)[C@@H](Cc2ccccc2OC(F)(F)F)NC(=O)OC(C)(C)C)COc2ccccc21 | 44 | 17 | 25 | – | 40 | 2 | – | – | – | – | –
24 | CC(C)N1C(=O)[C@H](NC(=O)[C@@H](Cc2ccccc2OC(F)(F)F)NC(=O)c2ccc(F)cc2C(F)(F)F)CCc2cc(Cl)ccc21 | 169 | 7 | 65 | 520 | 29 | 2.6 | – | – | – | – | –
25 | CC(C)N1C(=O)C(NC(=O)[C@@H](Cc2ccccc2OC(F)(F)F)NC(=O)OC(C)(C)C)CCc2cccnc21 (stereo in doubt; 24) | 80 | – | – | – | – | – | – | – | 7 | 4 | 1.9
